IC50 data for 25 compounds are collected here from ChEMBL document CHEMBL2346615, “Design, synthesis, and molecular modelling of pyridazinone and phthalazinone derivatives as protein kinases inhibitors” (Bioorg Med Chem Lett, 2013).

As usually defined, the IC50 is the concentration that inhibits the measured activity by half.

In experiment [1] the target is Cyclin-dependent kinase 5/CDK5 activator 1 (Homo sapiens, UniProt Q00535). Description: Inhibition of human recombinant CDK5/p25 after 30 mins by scintillation counting analysis in presence of [gamma-33P]ATP. It is filed as protein-complex assay.
For experiment [2], the target named is Dual specificity tyrosine-phosphorylation-regulated kinase 1A (Rattus norvegicus, UniProt Q63470). Description: Inhibition of rat recombinant DYRK1A expressed in Escherichia coli using myelin basic protein as substrate after 30 mins by scintillation counting analysis in presence of [gamma-33P]ATP.
In experiment [3] the target is Glycogen synthase kinase-3 (Sus scrofa, UniProt B2LUN4+I6LNT8). Description: Inhibition of pig brain GSK-3alpka/beta using YRRAAVPPSPSLSRHSSPHQSpEDEEE as substrate after 30 mins by scintillation counting analysis in presence of [gamma-33P]ATP.
Experiment [4] addresses T1, Casein kinase I isoform alpha (Sus scrofa, UniProt O19175).
T1 sequence (O19175 whole entry): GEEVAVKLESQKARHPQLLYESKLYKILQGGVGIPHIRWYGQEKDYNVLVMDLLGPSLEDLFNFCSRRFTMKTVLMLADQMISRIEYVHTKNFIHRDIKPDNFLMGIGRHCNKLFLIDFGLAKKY
Description: Inhibition of pig brain CK1 using RRKHAAIGpSAYSITA as substrate after 30 mins by scintillation counting analysis in presence of [gamma-33P]ATP.

In experiment [5] the test system is HL-60. As to the kind of experiment: Cytotoxicity against human HL60 cells after 48 hrs by MTT assay. It is filed as functional, cell-based. The note with it: HL-60, 48 h. The method in brief: (§1)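 Run in triplicate, with the mean reported; the IC50 for each cell line comes from non-linear regression with a 95% confidence interval.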
A general note: Tetrazolium dyes change colour on reduction, which living cells bring about.

For experiment [6], the system named is HCT-116. As to the kind of experiment: Cytotoxicity against human HCT116 cells after 48 hrs by MTT assay. The note with it: HCT-116, 48 h. The format is functional, cell-based. The method in brief: as §1
Experiment [7] concerns OVCAR-8. Description: Cytotoxicity against human OVCAR8 cells after 48 hrs by MTT assay. The format is functional, cell-based. The note with it: OVCAR-8, 48 h. The method in brief: as §1
In experiment [8] the test system is SF-295. Description: Cytotoxicity against human SF295 cells after 48 hrs by MTT assay. It is filed as functional, cell-based. The conditions noted are these: SF-295, 48 h. The method in brief: as §1

Sequence of Cyclin-dependent kinase 5/CDK5 activator 1 (Q00535 whole entry): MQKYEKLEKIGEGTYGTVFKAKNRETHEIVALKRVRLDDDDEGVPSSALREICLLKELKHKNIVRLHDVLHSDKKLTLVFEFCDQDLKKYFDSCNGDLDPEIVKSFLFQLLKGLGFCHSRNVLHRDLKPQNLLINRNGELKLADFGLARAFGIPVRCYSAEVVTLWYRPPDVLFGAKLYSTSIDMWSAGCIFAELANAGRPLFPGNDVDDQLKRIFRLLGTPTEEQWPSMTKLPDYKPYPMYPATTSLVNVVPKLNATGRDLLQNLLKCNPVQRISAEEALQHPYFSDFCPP
Sequence of Cyclin-dependent kinase 5/CDK5 activator 1 (Q15078 whole entry, further chain): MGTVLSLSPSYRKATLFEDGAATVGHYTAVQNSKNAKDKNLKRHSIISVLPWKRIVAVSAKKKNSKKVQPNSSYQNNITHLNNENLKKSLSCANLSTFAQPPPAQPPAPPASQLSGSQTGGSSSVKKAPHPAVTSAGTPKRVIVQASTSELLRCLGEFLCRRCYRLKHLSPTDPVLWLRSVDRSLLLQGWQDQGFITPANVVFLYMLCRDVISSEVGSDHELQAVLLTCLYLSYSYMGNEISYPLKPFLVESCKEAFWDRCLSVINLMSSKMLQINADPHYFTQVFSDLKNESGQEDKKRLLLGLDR

With `CC(C)C(=O)Nc1n[nH]c(=O)c2ccccc12`, the IC50 in experiment [1], in experiment [2], in experiment [3] and in experiment [4] was above 10 µM each time.
For the compound `O=c1[nH]nc(NCc2ccccc2)cc1-c1ccccc1`, the IC50 in experiment [1], in experiment [2], in experiment [3] and in experiment [4] was above 10 µM in each case.
Regarding `CCCNc1n[nH]c(=O)c2ccccc12`, the IC50 in experiment [1], in experiment [2], in experiment [3] and in experiment [4] was above 10 µM throughout.
Turning to `O=c1[nH]nc(NCCN2CCCCC2)cc1-c1ccccc1`, the IC50 in experiment [1], in experiment [2], in experiment [3] and in experiment [4] was above 10 µM in each case.
Turning to `CN1CCC(Nc2cc(-c3ccccc3)c(=O)[nH]n2)CC1`, the IC50 in experiment [1], in experiment [2], in experiment [3] and in experiment [4] was above 10 µM throughout.
Take `CC(=O)N(C(C)=O)c1n[nH]c(=O)c2ccccc12`: the IC50 in experiment [1], in experiment [2], in experiment [3] and in experiment [4] was above 10 µM in each case.
For `CCCNc1n[nH]c(=O)cc1-c1ccccc1`, the 50% inhibitory concentration (IC50) in experiment [1], in experiment [2], in experiment [3] and in experiment [4] was above 10 µM in each case.
As to `O=c1cc(-c2ccccc2)c(NCc2ccccc2)n[nH]1`, the IC50 in experiment [1], in experiment [2], in experiment [3] and in experiment [4] was above 10 µM each time.
Take `CC(=O)Nc1cc(-c2ccccc2)c(=O)[nH]n1`: the IC50 in experiment [5] was 11.6 µM; in experiment [1], above 10 µM; in experiment [6] it was 15.4 µM; in experiment [2], 10 µM; in experiment [7] it was 14 µM; in experiment [8] it was 7.66 µM. The IC50 was 2.2 µM in experiment [3] and above 10 µM in experiment [4].
Consider `CCCCCC(=O)N(C(=O)CCCCC)c1nnc(Cl)c2ccccc12`, for which the IC50 in experiment [1], in experiment [2], in experiment [3] and in experiment [4] was above 10 µM each time.
Turning to `O=C(Nc1cc(-c2ccccc2)c(Cl)nn1)c1ccccc1`, the IC50 in experiment [1], in experiment [2], in experiment [3] and in experiment [4] was above 10 µM each time.
With `Nc1n[nH]c(=O)c2ccccc12`, the IC50 in experiment [5] is 8.87 µM; in experiment [1], above 10 µM; in experiment [6], 12.7 µM; in experiment [2], 4.1 µM; in experiment [7], 11.8 µM; in experiment [8] it was 6.06 µM. Moreover, the IC50 in experiment [3] and in experiment [4] was above 10 µM in each case.
In the case of `CC(=O)Nc1n[nH]c(=O)cc1-c1ccccc1`, the 50% inhibitory concentration (IC50) in experiment [1], in experiment [2], in experiment [3] and in experiment [4] was above 10 µM each time.
For the compound `O=C(Nc1cc(-c2ccccc2)c(=O)[nH]n1)c1ccccc1`, the IC50 in experiment [1], in experiment [2], in experiment [3] and in experiment [4] was above 10 µM each time.
As to `O=c1cc(-c2ccccc2)c(NCCN2CCCCC2)n[nH]1`, the IC50 in experiment [1], in experiment [2], in experiment [3] and in experiment [4] was above 10 µM each time.
As to `O=C(Cc1ccccc1)Nc1nnc(Cl)c2ccccc12`, the IC50 in experiment [1], in experiment [2], in experiment [3] and in experiment [4] was above 10 µM throughout.
In the case of `Nc1n[nH]c(=O)cc1-c1ccccc1`, the IC50 in experiment [1], in experiment [2], in experiment [3] and in experiment [4] was above 10 µM each time.
Turning to `CC(C)C(=O)N(C(=O)C(C)C)c1n[nH]c(=O)c2ccccc12`, the IC50 in experiment [1], in experiment [2], in experiment [3] and in experiment [4] was above 10 µM in each case.
With `O=C(Cc1ccccc1)N(C(=O)Cc1ccccc1)c1nnc(Cl)c2ccccc12`, the IC50 in experiment [1], in experiment [2], in experiment [3] and in experiment [4] was above 10 µM each time.
Take `CCCNc1cc(-c2ccccc2)c(=O)[nH]n1`: the IC50 in experiment [1], in experiment [2], in experiment [3] and in experiment [4] was above 10 µM in each case.
In the case of `Nc1cc(-c2ccccc2)c(=O)[nH]n1`, the IC50 is 3.64 µM in experiment [5]; above 10 µM in experiment [1]; 4.4 µM in experiment [6]; 6 µM in experiment [2]; 4.86 µM in experiment [7]; 5.71 µM in experiment [8]. In addition, the values for the IC50 in experiment [3] and in experiment [4] were 8.1 µM and above 10 µM, respectively.
As for `CC(=O)Nc1n[nH]c(=O)c2ccccc12`, the IC50 in experiment [1], in experiment [2], in experiment [3] and in experiment [4] was above 10 µM each time.
In the case of `O=C(Cc1ccccc1)Nc1n[nH]c(=O)c2ccccc12`, the IC50 in experiment [1], in experiment [2], in experiment [3] and in experiment [4] was above 10 µM in each case.
Regarding `O=C(Nc1n[nH]c(=O)c2ccccc12)c1ccccc1`, the IC50 in experiment [1], in experiment [2], in experiment [3] and in experiment [4] was above 10 µM in each case.
For `O=c1[nH]nc(NCCN2CCCCC2)c2ccccc12`, the half-inhibitory concentration (IC50) in experiment [1], in experiment [2], in experiment [3] and in experiment [4] was above 10 µM each time.
